From publication PMC3377336 (EMBO Molecular Medicine, 2010)
Structures can show the parent of a compound that is named as a salt. Where two headings read alike, the source gives them in different places.

Experiments:
[1] = test system: NB67 cells; experiment: Secondary assay on NB67 TICs; details: same patient as NB12, 2 years later
[2] = test system: SKPs; experiment: Sphere-formation secondary assay, SKPs; assay type: cell-based, human; details: up to doses of 1 µM
[3] = test system: SH-SY5Y cells; experiment: alamarBlue dose-response assay; assay type: cell-based, human; details: serial dilutions, alamarBlue day 6, read day 7
[4] = test system: SMS-KCNR cells; experiment: Sphere-formation secondary assay, SMS-KCNR; assay type: cell-based, human; details: up to doses of 1 µM
[5] = test system: NB TICs; experiment: Apoptosis: nuclear morphology, sub-2n DNA content, cleaved PARP; assay type: cell-based, human; details: 50 nM rapamycin
Outline: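 NB12 cells (40,000) on lysine/laminin-coated chamber slides, treated in duplicate 24 h after plating, then fixed with 4% paraformaldehyde and 0.5 µg/ml Hoechst 33342; nuclei counted in 15 random fields. For DNA content and blots, 200,000 NB TICs per 25 cm2 flask were treated 48 h post-plating. Cells were ethanol-fixed, RNaseA/propidium iodide 1 h 37 °C, flow cytometry. NP-40 lysates were immunoblotted for cleaved PARP.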

[6] = test system: NB12 TICs; experiment: Cell viability by trypan blue exclusion; assay type: cell-based, human; details: 50 nM rapamycin
[7] = test system: p70S6K and S6RP phosphorylation; experiment: Immunoblot of mTOR target proteins; assay type: cell-based, human; details: 50 nM, 1 h
[8] = test system: NB88R2 xenograft tumours; experiment: NB88R2 xenograft tumours in NOD/SCID mice; assay type: in vivo; details: NB88 tumours; 3 mg/kg IP daily, 14 days
[9] = test system: SK-N-AS cells; experiment: alamarBlue dose-response assay; assay type: cell-based, human; details: serial dilutions, alamarBlue day 6, read day 7
[10] = test system: NB12 xenograft tumours; experiment: NB12 xenograft tumours in NOD/SCID mice; assay type: in vivo; details: 14 days
[11] = test system: NB12 xenograft tumours; experiment: Sphere formation of cells re-isolated from treated NB12 xenograft tumours; assay type: in vivo, NOD/SCID mice; details: dissociated tumours, methylcellulose, 10 days; 3 mg/kg IP daily
[12] = test system: NB67 cells
[13] = test system: NB TICs; experiment: Sphere-formation secondary assay, NB TICs; assay type: cell-based, human; details: for Fold difference in potency (EC50, sphere formation) NB TICs vs SKPs: text and legends

CC[C@]1(O)C[C@H]2CN(CCc3c([nH]c4ccccc34)[C@@](C(=O)OC)(c3cc4c(cc3OC)N(C=O)[C@H]3[C@@](O)(C(=O)OC)[C@H](OC(C)=O)[C@]5(CC)C=CCN6CC[C@]43[C@@H]65)C2)C1 [Vincristine sulfate]
Cytotoxicity to NB67 cells [1]: not cytotoxic

CO[C@H]1C[C@@H]2CC[C@@H](C)[C@@](O)(O2)C(=O)C(=O)N2CCCC[C@H]2C(=O)O[C@H]([C@H](C)C[C@@H]2CC[C@@H](O)[C@H](OC)C2)CC(=O)[C@H](C)/C=C(\C)[C@@H](O)[C@@H](OC)C(=O)[C@H](C)C[C@H](C)/C=C/C=C/C=C/1C [rapamycin]
Effect on sphere formation of SKPs [2]: little effect
Sensitivity of SH-SY5Y cells, alamarBlue assay [3]: not effective
Effect on sphere formation of SMS-KCNR cells [4]: little effect
Apoptosis in NB12 and NB122R cells [5]: induced features of apoptosis
Time to decrease of cell viability (trypan blue exclusion) [6]: 24 h
Phosphorylation of p70S6K and S6RP [7]: rapidly inhibited
Reduction of tumour weight relative to vehicle-treated controls [8]: 74.0%
Sensitivity of SK-N-AS cells, alamarBlue assay [9]: not effective
Reduction of tumour weight relative to vehicle-treated controls ([10]; 3 mg/kg IP daily): 82.6%
Reduction of sphere-forming ability in treated tumours [11]: 7.75 fold

COc1cc2c(c(OC)c1OC)-c1ccc(OC)c(=O)cc1[C@@H](NC(C)=O)CC2 [Colchicine]
Cytotoxicity to NB67 cells [12]: not cytotoxic

COc1cc([C@@H]2c3cc4c(cc3[C@@H](O[C@@H]3O[C@@H]5CO[C@@H](c6cccs6)O[C@H]5[C@H](O)[C@H]3O)[C@H]3COC(=O)[C@H]23)OCO4)cc(OC)c1O [Teniposide]
Fold difference in potency (EC50, sphere formation) NB TICs vs SKPs [13]: > 10 fold

COc1ccc2c(c[n+](C)c3c4cc5c(cc4ccc23)OCO5)c1OC [Chelerythrine chloride]
Selective cytotoxicity for NB TICs (PKC inhibitors) ([13]; sphere formation, NB TICs vs SKPs): selectively cytotoxic

C=C1C(=O)O[C@H]2[C@H]1CC/C(C)=C/CC[C@@]1(C)O[C@@H]21 [Parthenolide]
Fold difference in potency (EC50, sphere formation) NB TICs vs SKPs [13]: 3-50 fold

CC[C@]1(O)C[C@@H]2CN(CCc3c([nH]c4ccccc34)[C@@](C(=O)OC)(c3cc4c(cc3OC)N(C)[C@H]3[C@@](O)(C(=O)OC)[C@H](OC(C)=O)[C@]5(CC)C=CCN6CC[C@]43[C@@H]65)C2)C1 [Vinblastine sulfate]
Cytotoxicity to NB67 cells [1]: not cytotoxic
Fold difference in potency (EC50, sphere formation) NB TICs vs SKPs [13]: > 10 fold
Reduction of tumour weight relative to vehicle-treated controls ([10]; 0.25 mg/kg IP daily): 43.4%

CCN(CC)CCCC(C)Nc1c2ccc(Cl)cc2nc2ccc(OC)cc12 (stereo not drawn) [Quinacrine dihydrochloride]
Fold difference in potency (EC50, sphere formation) NB TICs vs SKPs [13]: 3-50 fold

COc1cc([C@@H]2c3cc4c(cc3[C@H](O)[C@H]3COC(=O)[C@H]23)OCO4)cc(OC)c1OC [Podophyllotoxin]
Cytotoxicity to NB67 cells [12]: not cytotoxic

CO[C@H]1C=C[C@@]23c4cc5c(cc4CN(C[C@@H]2O)[C@H]3C1)OCO5 [Crinamine]
Fold difference in potency (EC50, sphere formation) NB TICs vs SKPs [13]: > 50 fold
